Reference: ChEMBL document CHEMBL4706770, “SD-91 as A Potent and Selective STAT3 Degrader Capable of Achieving Complete and Long-Lasting Tumor Regression” (ACS Med Chem Lett, 2021)
Activity calls are given as the source filed them. The rule behind the calls is not given here.

Legend:
[1] = target: Signal transducer and activator of transcription 2 (Homo sapiens, UniProt P52630); experiment: Induction of STAT2 degradation in human SUP-M2 cells at 0.25 to 100 uM incubated for 14 hrs by Western blot analysis; format: cell-based; details: SUPM2, dose 0.25-100 µM
Sequence of Signal transducer and activator of transcription 2 (P52630 whole entry): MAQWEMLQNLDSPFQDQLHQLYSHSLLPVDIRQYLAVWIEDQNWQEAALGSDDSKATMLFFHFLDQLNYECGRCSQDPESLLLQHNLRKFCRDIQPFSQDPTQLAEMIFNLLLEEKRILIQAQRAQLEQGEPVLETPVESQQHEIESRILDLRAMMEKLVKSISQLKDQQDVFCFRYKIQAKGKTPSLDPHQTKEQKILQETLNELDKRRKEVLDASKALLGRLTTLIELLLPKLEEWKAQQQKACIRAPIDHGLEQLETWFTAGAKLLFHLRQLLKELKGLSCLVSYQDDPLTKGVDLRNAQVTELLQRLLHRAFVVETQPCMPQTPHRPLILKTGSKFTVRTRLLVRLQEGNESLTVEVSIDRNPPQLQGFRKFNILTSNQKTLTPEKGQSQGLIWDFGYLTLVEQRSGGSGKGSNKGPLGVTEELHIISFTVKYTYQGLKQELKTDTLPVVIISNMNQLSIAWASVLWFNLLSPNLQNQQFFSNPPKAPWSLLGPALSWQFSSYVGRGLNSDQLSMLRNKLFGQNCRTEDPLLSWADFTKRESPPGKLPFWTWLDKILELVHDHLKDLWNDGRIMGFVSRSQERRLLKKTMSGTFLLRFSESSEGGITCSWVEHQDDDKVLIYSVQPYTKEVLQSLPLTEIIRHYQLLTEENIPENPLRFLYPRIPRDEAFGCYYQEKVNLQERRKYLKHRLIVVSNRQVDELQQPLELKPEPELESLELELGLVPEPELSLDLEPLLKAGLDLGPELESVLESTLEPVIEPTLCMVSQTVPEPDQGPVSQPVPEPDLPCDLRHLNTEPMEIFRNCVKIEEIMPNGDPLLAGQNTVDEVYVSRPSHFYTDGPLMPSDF
How it was run: (§1)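 SU-DHL-1 or SUP-M2 cells treated over 25 nM to 100 μM. STAT family proteins assessed by Western blot.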

[2] = test system: SU-DHL-1; experiment: Antiproliferative activity against human SU-DHL-1 cells assessed as cell growth inhibition incubated for 4 days by CellTiter-Glo asssay; format: functional, cell-based; details: SU-DHL-1, 96 h
How it was run: (§2)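 Growth inhibition tested in MOLM-16 acute leukemia and SU-DHL-1 and SUP-M2 lymphoma cell lines.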

[3] = target: T1, Signal transducer and activator of transcription 1-alpha/beta (Homo sapiens) (UniProt P42224); experiment: Induction of STAT1 degradation in human MOLM16 cells at 0.25 to 100 uM incubated for 4 hrs by Western blot analysis; format: cell-based; details: dose 0.25-100 µM
T1 sequence (whole entry): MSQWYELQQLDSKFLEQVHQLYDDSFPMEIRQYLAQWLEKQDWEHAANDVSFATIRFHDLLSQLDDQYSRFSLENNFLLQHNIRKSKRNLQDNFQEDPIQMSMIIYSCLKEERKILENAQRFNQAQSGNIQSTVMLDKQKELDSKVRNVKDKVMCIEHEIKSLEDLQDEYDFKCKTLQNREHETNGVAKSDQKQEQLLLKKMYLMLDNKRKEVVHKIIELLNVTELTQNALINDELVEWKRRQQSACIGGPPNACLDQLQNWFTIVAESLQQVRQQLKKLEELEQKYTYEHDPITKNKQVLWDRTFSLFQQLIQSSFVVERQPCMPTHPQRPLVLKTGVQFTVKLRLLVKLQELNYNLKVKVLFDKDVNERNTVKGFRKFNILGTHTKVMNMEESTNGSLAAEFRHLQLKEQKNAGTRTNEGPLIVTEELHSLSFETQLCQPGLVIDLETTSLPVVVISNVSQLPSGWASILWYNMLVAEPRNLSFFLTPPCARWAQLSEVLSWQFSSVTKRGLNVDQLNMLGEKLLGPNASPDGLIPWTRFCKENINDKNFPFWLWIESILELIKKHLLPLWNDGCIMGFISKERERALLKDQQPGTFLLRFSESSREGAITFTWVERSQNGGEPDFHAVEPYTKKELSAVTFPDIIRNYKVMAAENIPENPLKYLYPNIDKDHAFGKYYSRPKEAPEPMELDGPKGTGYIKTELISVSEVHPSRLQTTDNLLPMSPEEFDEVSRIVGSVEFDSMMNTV
How it was run: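 MOLM-16 cells treated for 4 h over 25 nM to 100 μM. STAT proteins assessed by Western blot with GAPDH as loading control.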

[4] = test system: SU-DHL-1; experiment: Induction of STAT4 expression in human SU-DHL-1 cells at 0.25 to 100 uM incubated for 4 hrs by Western blot analysis; format: functional, cell-based; details: dose 0.25-100 µM
[5] = target: T2, Signal transducer and activator of transcription 5A (Homo sapiens) (UniProt P42229); experiment: Induction of STAT5 degradation in human MOLM16 cells at 0.25 to 100 uM incubated for 4 hrs by Western blot analysis; format: cell-based; details: dose 0.25-100 µM
T2 sequence (whole entry): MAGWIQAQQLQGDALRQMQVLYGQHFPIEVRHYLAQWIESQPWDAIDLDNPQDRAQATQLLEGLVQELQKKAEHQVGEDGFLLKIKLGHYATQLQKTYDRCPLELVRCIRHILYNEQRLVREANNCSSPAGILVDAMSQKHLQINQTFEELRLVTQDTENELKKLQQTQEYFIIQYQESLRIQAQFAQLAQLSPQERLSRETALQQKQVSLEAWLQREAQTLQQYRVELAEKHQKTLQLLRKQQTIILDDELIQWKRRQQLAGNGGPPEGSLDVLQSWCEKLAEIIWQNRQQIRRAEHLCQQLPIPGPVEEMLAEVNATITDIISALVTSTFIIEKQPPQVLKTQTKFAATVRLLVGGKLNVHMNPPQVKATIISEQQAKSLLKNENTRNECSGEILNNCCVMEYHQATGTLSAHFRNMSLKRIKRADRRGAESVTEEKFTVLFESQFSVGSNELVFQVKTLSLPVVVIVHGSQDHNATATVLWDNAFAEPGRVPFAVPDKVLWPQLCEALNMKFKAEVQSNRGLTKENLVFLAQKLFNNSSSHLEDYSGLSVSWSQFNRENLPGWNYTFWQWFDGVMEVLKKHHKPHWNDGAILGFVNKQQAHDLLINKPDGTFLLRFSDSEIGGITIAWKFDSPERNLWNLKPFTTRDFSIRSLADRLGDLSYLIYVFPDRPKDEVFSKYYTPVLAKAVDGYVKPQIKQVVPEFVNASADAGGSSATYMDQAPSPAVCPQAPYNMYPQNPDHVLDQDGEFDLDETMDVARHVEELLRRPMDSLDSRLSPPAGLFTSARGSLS
How it was run: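 Cells treated 4 h with compounds across 25 nM to 100 μM; STAT proteins detected by Western blot with GAPDH as loading control; STAT3 DC50 estimated by densitometry of STAT3 relative to GAPDH. Applies to MOLM-16 for all STATs, and to SU-DHL-1 and SUP-M2 for STAT3.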

[6] = target: T1, Signal transducer and activator of transcription 1-alpha/beta (Homo sapiens); experiment: Induction of STAT1 degradation in human SU-DHL-1 cells at 0.25 to 100 uM incubated for 14 hrs by Western blot analysis; format: cell-based; details: dose 0.25-100 µM; how it was run: as §1
[7] = Antiproliferative activity against human MOLM-16 cells assessed as cell growth inhibition incubated for 4 days by CellTiter-Glo asssay; format: functional, cell-based; details: MOLM16, 96 h; how it was run: as §2
[8] = target: T1, Signal transducer and activator of transcription 1-alpha/beta (Homo sapiens); experiment: Induction of STAT1 degradation in human SUP-M2 cells at 0.25 to 100 uM incubated for 14 hrs by Western blot analysis; format: cell-based; details: SUPM2, dose 0.25-100 µM; how it was run: as §1
[9] = target: Signal transducer and activator of transcription 3 (Homo sapiens, UniProt P40763); experiment: Induction of STAT3 degradation in human SUP-M2 cells at 0.25 to 100 uM incubated for 14 hrs by Western blot analysis; format: cell-based; details: SUPM2, dose 0.25-100 µM
Sequence of Signal transducer and activator of transcription 3 (P40763 whole entry): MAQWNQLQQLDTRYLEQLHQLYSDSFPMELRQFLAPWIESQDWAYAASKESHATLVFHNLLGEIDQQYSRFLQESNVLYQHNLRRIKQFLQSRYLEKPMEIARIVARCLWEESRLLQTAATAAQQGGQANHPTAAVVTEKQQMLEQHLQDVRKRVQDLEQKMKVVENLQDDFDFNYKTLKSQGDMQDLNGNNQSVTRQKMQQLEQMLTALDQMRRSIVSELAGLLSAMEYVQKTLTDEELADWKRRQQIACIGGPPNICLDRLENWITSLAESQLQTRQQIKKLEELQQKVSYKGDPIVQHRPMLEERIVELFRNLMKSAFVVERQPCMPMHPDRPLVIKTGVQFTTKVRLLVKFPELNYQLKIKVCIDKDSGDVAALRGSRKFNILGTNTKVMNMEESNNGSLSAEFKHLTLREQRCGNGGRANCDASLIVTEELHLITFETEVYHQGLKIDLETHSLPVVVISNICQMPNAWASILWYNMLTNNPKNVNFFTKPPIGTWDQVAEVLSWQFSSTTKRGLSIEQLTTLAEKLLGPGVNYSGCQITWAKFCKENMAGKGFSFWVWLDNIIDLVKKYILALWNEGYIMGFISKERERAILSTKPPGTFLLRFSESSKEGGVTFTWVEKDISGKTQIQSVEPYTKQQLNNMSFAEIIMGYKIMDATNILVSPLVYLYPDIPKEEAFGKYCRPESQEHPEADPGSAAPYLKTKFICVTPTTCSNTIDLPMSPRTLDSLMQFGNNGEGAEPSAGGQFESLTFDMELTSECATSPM

[10] = target: T2, Signal transducer and activator of transcription 5A (Homo sapiens); experiment: Induction of STAT5 degradation in human SU-DHL-1 cells at 0.25 to 100 uM incubated for 14 hrs by Western blot analysis; format: cell-based; details: dose 0.25-100 µM

Row | SMILES | Activity [1] | IC50 [2] | Activity [3] | Activity [4] | Activity [5] | Activity [6] | IC50 [7] | Activity [8] | Activity [9] | Activity [10]
1 | CC(=O)N1CC[C@H]2CC[C@@H](C(=O)N[C@@H](CCC(N)=O)C(=O)NC(c3ccccc3)c3ccccc3)N2C(=O)[C@@H](NC(=O)c2cc3cc(C(=O)P(=O)(O)O)ccc3[nH]2)C1 | inactive | > 10000 nM | inactive | inactive | inactive | inactive | > 10000 nM | inactive | inactive | inactive
2 | NC(=O)CC[C@H](NC(=O)[C@@H]1CC[C@@H]2CCN(C(=O)CCCCCC#Cc3cccc4c3CN(C3CCC(=O)NC3=O)C4=O)C[C@H](NC(=O)c3cc4cc(C(=O)P(=O)(O)O)ccc4[nH]3)C(=O)N21)C(=O)NC(c1ccccc1)c1ccccc1 (stereo partly drawn) | inactive | 2600 nM | inactive | Active | inactive | inactive | 170 nM | inactive | Active | inactive
3 | CC(=O)N1CC[C@H]2CC[C@@H](C(=O)N[C@@H](CCC(N)=O)C(=O)NC(c3ccccc3)c3ccccc3)N2C(=O)[C@@H](NC(=O)c2cc3cc(C(F)(F)P(=O)(O)O)ccc3[nH]2)C1 | inactive | > 10000 nM | inactive | inactive | inactive | inactive | > 10000 nM | inactive | inactive | inactive
4 | NC(=O)CC[C@H](NC(=O)[C@@H]1CC[C@@H]2CCN(C(=O)CCCCCC#Cc3cccc4c3CN(C3CCC(=O)NC3=O)C4=O)C[C@H](NC(=O)c3cc4cc(C(F)(F)P(=O)(O)O)ccc4[nH]3)C(=O)N21)C(=O)NC(c1ccccc1)c1ccccc1 (stereo partly drawn) |  | 3400 nM |  | Active |  |  | 180 nM |  |  | 
